This note sets out measurements from ChEMBL document CHEMBL1137702, “Identification of hydrolytically stable and selective P2Y(1) receptor agonists” (Eur J Med Chem, 2009).

Data set [1] concerns the target T1, Ectonucleoside triphosphate diphosphohydrolase 1 (Homo sapiens) (UniProt P49961).
T1 sequence (whole entry): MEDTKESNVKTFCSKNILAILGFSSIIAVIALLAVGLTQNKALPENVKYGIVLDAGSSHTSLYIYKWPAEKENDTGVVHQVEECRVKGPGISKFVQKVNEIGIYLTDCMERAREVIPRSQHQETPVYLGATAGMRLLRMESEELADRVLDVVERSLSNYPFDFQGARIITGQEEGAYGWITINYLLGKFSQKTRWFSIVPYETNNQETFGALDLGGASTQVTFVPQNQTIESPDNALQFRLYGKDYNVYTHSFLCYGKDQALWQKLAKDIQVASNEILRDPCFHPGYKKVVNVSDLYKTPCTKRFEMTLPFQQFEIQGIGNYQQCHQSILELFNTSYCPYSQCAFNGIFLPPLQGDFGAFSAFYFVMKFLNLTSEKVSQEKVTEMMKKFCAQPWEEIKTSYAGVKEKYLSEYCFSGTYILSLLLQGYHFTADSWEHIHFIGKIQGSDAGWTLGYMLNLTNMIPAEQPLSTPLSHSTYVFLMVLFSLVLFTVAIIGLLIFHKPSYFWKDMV
The experiment in a line: Activity of human NTPDase 1 expressed in human 293T cells assessed as drug hydrolysis at 100 uM after 20 mins relative to ATP. In kind it is cell-based. Also on record: scale not given: the % may be the effect or the level left. An outline of the steps: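 Human NTPDase1, 2, 3 or 8 in crude extracts of transfected 293T cells, pre-incubated 3 min at 37 °C in Tris-Ringer buffer pH 7.4. […] Untransfected-cell extract activity subtracted.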

Data set [2] can be described thus: Dissociation constant, pKa of the compound. Type of data set: physicochemical.
Data set [3] is described as follows: Stability at 77 ug/ml after 30 mins by HPLC in presence of calf intestine alkaline phosphatase. The note with it: cattle, isolated protein, 0.5 h. Type of data set: ADME.
A further data set has as its target P2Y purinoceptor 1 (Meleagris gallopavo, UniProt P49652). Briefly: Agonist activity at turkey P2Y1 receptor expressed in human 1321N1 cells assessed as increase in intracellular calcium concentration by dual-excitation spectrofluorimetric analysis. In kind it is functional, cell-based. (In general: A change in cytosolic calcium serves as a functional read-out for many receptors and channels.)

Data set [4] is described as follows: Chemical stability assessed as hydrolysis half life at 1.5 mg at pH 1.4 measured at 24 hrs interval for 12 days by 31P NMR analysis. In kind it is physicochemical. An outline of the steps:
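1.5 mg in 0.2 M HCl/KCl with D2O, pH adjusted to 1.4, kept at 37 °C. 31P NMR spectra, 500 scans each, were recorded about every 24 h for 12 days to obtain half-life.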

The subject of a further data set is Serum. Briefly: Metabolic stability in human serum assessed as hydrolysis half life at 0.25 mM measured for 4 days by HPLC. In kind it is ADME, cell-free. The note with it: 96 h, 250 µM. An outline of the steps:
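Human serum (healthy donors; clotted 12 h at 4 °C, spun 1500 × g, stored −80 °C) diluted with RPMI-1640, incubated with 0.25 mM nucleotide at 37 °C for 1–96 h. Stopped with HCl, neutralized with KOH, analysed by C18 HPLC (KH2PO4 pH 4.5/acetonitrile). t1/2 from peak-area change.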

Sequence of P2Y purinoceptor 1 (P49652 whole entry): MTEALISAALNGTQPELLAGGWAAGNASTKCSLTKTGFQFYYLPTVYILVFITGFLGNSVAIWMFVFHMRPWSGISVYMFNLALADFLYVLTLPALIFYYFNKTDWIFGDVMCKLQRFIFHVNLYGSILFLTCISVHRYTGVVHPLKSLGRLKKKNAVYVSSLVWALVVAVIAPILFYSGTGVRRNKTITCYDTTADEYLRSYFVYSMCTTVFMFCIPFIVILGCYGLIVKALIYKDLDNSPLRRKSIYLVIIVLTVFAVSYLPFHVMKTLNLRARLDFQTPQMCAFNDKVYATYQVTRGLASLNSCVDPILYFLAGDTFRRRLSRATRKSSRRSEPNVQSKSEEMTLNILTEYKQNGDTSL

Turning to `CSc1nc(N)c2ncn([C@@H]3O[C@H](COP(=O)(O)OP(=O)(O)CP(=O)(O)O)[C@@H](O)[C@H]3O)c2n1`, the Activity in data set [1] was found to be 8%. The compound also had a pKa in data set [2] of 8.4. Besides, in data set [3], the Stability entry is on record as “Stable”. Further, the EC50 on P2Y purinoceptor 1 was determined as 80 nM. For the same compound, the half-life in data set [4] is 65 h. Further, the t1/2 in the data set on Serum came to 12.7 h.

Take `BP(=O)(OC[C@H]1O[C@@H](n2cnc3c(N)ncnc32)[C@H](O)[C@@H]1O)OP(=O)(O)CP(=O)(O)O` (stereo not given in full): the Activity in data set [1] was determined as 1%.

Consider `BP(=O)(OC[C@H]1O[C@@H](n2cnc3c(N)nc(SC)nc32)[C@H](O)[C@@H]1O)OP(=O)(O)CP(=O)(O)O` (single isomer, unassigned; diastereomer A), for which the Activity in data set [1] was under 1%.

As for `BP(=O)(OC[C@H]1O[C@@H](n2cnc3c(N)nc(SC)nc32)[C@H](O)[C@@H]1O)OP(=O)(O)CP(=O)(O)O` (single isomer, unassigned; diastereomer B), the Activity in data set [1] is under 1%.

For `BP(=O)(OC[C@H]1O[C@@H](n2cnc3c(N)ncnc32)[C@H](O)[C@@H]1O)OP(=O)(O)CP(=O)(O)O` (single isomer, unassigned; diastereomer B), in data set [1], the Activity worked out at 0%.

Broadly, the pKa is the negative logarithm of the acid dissociation constant. In general, EC50 refers to the concentration that produces a half-maximal response. The half-life is the time in which the quantity being followed falls by half.
